In assay [1] the test system is Trichinella spiralis. The assay can be described thus: Antitrichinellosis activity against Trichinella spiralis assessed as parasites viability at 5 ug/ml after 24 hrs by stereomicroscopy. The class given is functional. The method, boiled down:
(§1)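 Encapsulated larvae, 100 per 1 ml physiological solution (Campbell's method), exposed to compound dissolved in DMSO at 5 µg/ml; incubated in a humid thermostatted chamber at 37 °C. Larval vitality checked by stereomicroscopy at 24 and 48 h.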

Another assay deals with Giardia muris. The assay is described as follows: Antiprotozoal activity against Giardia muris infected in white mouse assessed as presence of cysts in mouse faeces at 0.5 ug/ml, po after 5 days by microscopy. Type of assay: functional, organism-based. The settings on record: Feces. The essentials:
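Infected white mice (five per group) dosed p.o. once daily by thin metal oesophageal probe, 0.5 µg/ml pro die as 0.5 ml DMSO solution, for 5 days; untreated and DMSO-only control groups. After the course, faeces stained with Lugol's solution and examined microscopically for cysts.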

For a further assay, the system named is Paramecium caudatum. The assay can be described thus: Antiprotozoal activity against Paramecium caudatum assessed as parasites viability at 1 ug/ml after 15-20 mins by stereomicroscopy. Type of assay: functional. The essentials: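 Paramecia from dry-hay maceration culture; 2–3 drops of culture added to a drop of compound in DMSO (1 µg/ml) in a Petri dish. Motility and cell integrity followed stereomicroscopically over minutes after addition.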

In assay [2] the test system is Trichinella spiralis. The assay can be described thus: Antitrichinellosis activity against Trichinella spiralis assessed as parasites viability at 5 ug/ml after 48 hrs by stereomicroscopy. The class given is functional. The method, boiled down: as §1

Calls of active or inactive are those of the source. No cut-off for these calls is given here.

For `CCCn1c(SCCc2nc3sc4c(c3c(=O)[nH]2)CCCC4)nc2ccccc21`, the results for the Efficacy in the assay on Trichinella spiralis [1] and in the assay on Trichinella spiralis [2] were 84.8% and 90.05%, respectively. The outcome in the assay with Giardia muris and with Paramecium caudatum was Active.

`CCOC(=O)c1sc2nc(CCSc3nc4cc(Cl)ccc4[nH]3)[nH]c(=O)c2c1C`: the Efficacy amounted to 0% in the assay on Trichinella spiralis [1] and 5.09% with Trichinella spiralis [2]. For the same compound, the outcome in the assay on Giardia muris and in the assay on Paramecium caudatum was Active.

In the case of `CCOC(=O)c1sc2nc(CCSc3nc4cc([N+](=O)[O-])ccc4[nH]3)[nH]c(=O)c2c1C`, the Efficacy in the assay with Trichinella spiralis [1] is listed as 50%; in the assay with Trichinella spiralis [2], 80.05%. The outcome in the assay with Giardia muris and with Paramecium caudatum was Active.

With `CCOC(=O)c1sc2nc(CCSc3nc4ccccc4n3CC)[nH]c(=O)c2c1C`, the figures for the Efficacy with Trichinella spiralis [1] and in the assay with Trichinella spiralis [2] were 39.07% and 59.75%, respectively. Besides, the outcome in the assay with Giardia muris and in the assay on Paramecium caudatum was Active.

For `CCOC(=O)c1sc2nc(CCn3cnc4ccccc43)[nH]c(=O)c2c1C`, the figures for the Efficacy in the assay on Trichinella spiralis [1] and with Trichinella spiralis [2] were 79.8% and 85.3%, respectively. Further, the outcome in the assay on Giardia muris and in the assay on Paramecium caudatum was Active.

`O=c1[nH]c(CCn2cnc3cc([N+](=O)[O-])ccc32)nc2sc3c(c12)CCCC3`: the Efficacy in the assay with Trichinella spiralis [1] and in the assay on Trichinella spiralis [2] was 95.05% in each case. The outcome in the assay with Giardia muris and in the assay on Paramecium caudatum was Active.

Consider `CCCSc1ccc2[nH]c(NC(=O)OC)nc2c1` [ALBENDAZOLE], for which the Efficacy was found to be 10.6% in the assay on Trichinella spiralis [1] and 14.8% in the assay on Trichinella spiralis [2].

On to `O=c1[nH]c(CCSc2nc3ccccc3n2[N+](=O)[O-])nc2sc3c(c12)CCCC3`, for which the Efficacy in the assay with Trichinella spiralis [1] and with Trichinella spiralis [2] was 90.1% throughout. Besides, the outcome in the assay with Giardia muris and in the assay with Paramecium caudatum was Active.

Turning to `Cn1c(SCCc2nc3sc4c(c3c(=O)[nH]2)CCCC4)nc2ccccc21`, the Efficacy in the assay on Trichinella spiralis [1] amounted to 40.05%; in the assay with Trichinella spiralis [2], 89.9%. The result with Giardia muris and with Paramecium caudatum was Active.

(Values after ChEMBL document CHEMBL1629504, “Synthesis, antitrichinnellosis and antiprotozoal activity of some novel thieno[2,3-d]pyrimidin-4(3H)-ones containing benzimidazole ring” (2010).)
